# SIAE primary – human SIAE inhibitors, primary screen, biochemical, fluorescence polarization, FP-Rh probe, 1536-well HTS | SIAE FP-Rh probe binding | inhibition, % at 9.66 µM | AID 1053197, 2014 | 0.69% of 370,000 active;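 active = inhibition above a cutoff: mean of compounds within the control limits plus 3 SD of those, cut at about 17% in these data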;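 note: 0% = plate median of compound wells and 100% = probe without SIAE protein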
# Target sequence (Q9HAT2 whole entry, looked up): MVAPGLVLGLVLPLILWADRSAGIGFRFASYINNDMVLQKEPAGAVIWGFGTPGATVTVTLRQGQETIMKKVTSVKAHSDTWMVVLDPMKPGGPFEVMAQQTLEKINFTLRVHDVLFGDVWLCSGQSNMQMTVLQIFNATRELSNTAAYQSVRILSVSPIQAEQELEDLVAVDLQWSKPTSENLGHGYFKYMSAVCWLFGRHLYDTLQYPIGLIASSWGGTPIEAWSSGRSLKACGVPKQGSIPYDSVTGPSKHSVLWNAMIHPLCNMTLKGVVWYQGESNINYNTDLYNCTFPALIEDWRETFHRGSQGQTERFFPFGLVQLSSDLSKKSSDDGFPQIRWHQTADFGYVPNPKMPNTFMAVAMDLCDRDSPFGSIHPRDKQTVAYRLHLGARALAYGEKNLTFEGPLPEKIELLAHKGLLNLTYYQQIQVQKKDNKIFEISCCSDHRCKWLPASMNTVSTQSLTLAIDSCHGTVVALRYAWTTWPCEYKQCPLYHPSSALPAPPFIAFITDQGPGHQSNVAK
# GSTO1 inh – inhibitors of recombinant GSTO1, primary screen, counter-screen for RBBP9 inhibitor project, biochemical, fluorescence polarization; Glutathione S-transferase omega-1 (Homo sapiens), P78417; activity-based probe fluorescence polarization; inhibition, % at 5.96 µM; 1.1% of 300,000 active;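 active = inhibition above the campaign mean inhibition plus 3 SD, cut at about 35% in these data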;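 note: 0% = GSTO1-1 with DMSO and 100% = wells lacking GSTO1-1 enzyme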
# PAD4 inh – human PAD4 inhibitors, primary screen, biochemical, fluorescence polarization, 1536-well format | recombinant PAD4, RCA probe fluorescence polarization | AID 485272, 2010 | 0.41% of 330,000 active | inhibition, % at 6.36 µM | Protein-arginine deiminase type-4 (Homo sapiens), Q9UM07;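 active = percent inhibition above a cutoff equal to the mean of all tested compounds plus 3 SD, cut at about 15% in these data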;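 note: 0% = PAD4 with RCA probe and DMSO and 100% = probe without PAD4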
# RBBP9 inh – human RBBP9 inhibitors, primary screen, biochemical, fluorescence polarization, FP-Rh probe, HTS | AID 1515, 2009 | 0.2% of 220,000 active | recombinant RBBP9 | inhibition, % at 7.94 µM;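 active = inhibition above the campaign mean of all tested compounds plus 3 SD, cut at about 14% in these data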;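 note: plate controls were DMSO wells with RBBP9 for no effect and wells lacking RBBP9 protein for full effect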
#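 System: RBBP9 protein / Buffer or medium: Tris/NaCl buffer pH 8.0 with 0.1% Pluronic / Probe or stimulus: Serine-hydrolase probe FP-Rh, 375 nM pre-mixing / Dosing: 7.94 µM single dose, 0.794% DMSO / Times: enzyme-compound preincubation 30 min, then probe labeling 45 min, 25 °C / Technique: fluorescence polarization (mP), excitation 525 nm, emission 598 nm / Replication: singlicate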
# PRMT1 FP inh – PRMT1 methyltransferase inhibitors, primary screen, biochemical, fluorescence polarization; Protein arginine N-methyltransferase 1 (Homo sapiens), Q99873; recombinant PRMT1, activity-based probe fluorescence polarization; inhibition, % at 2.79 µM; 1.3% of 370,000 active;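 active = inhibition above about 21% made by adding two undisclosed values, limit read from the data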
# SIAE inh conf – human SIAE inhibitors, retest, confirmation, biochemical, fluorescence polarization, FP-Rh probe, triplicate | shares compounds with SIAE primary | SIAE FP-Rh activity-based probe | inhibition, % at 9.66 µM | 13% of 2,300 active;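 active = mean inhibition of the replicates above the hit cutoff set in the primary screen, cut at about 17% in these data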;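 note: 0% = SIAE with DMSO and probe and 100% = probe without SIAE; inhibitors lower polarization as more probe stays unbound to SIAE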
# Numbers without * were called inactive; · = no result shown. Shown are actives, neighbours in structure and some others; about 2.7% of the full set was active somewhere.
SMILES,SIAE primary,GSTO1 inh,PAD4 inh,RBBP9 inh,PRMT1 FP inh,SIAE inh conf
CC(=O)N1CCN(c2ccc(NCc3ccc4c(c3)OCO4)cc2)CC1,20*,27,1,-5,7,6
CCC(C)Oc1ccc(/C=C/c2[nH]c(=O)[nH]c(=O)c2[N+](=O)[O-])cc1OC (stereo not drawn),-9,2,1,-6,-2,·
Cc1cccc(CSc2nc3ccccc3c(=O)n2C)c1,2,·,-2,·,1,·
COc1ccc(/C=C2/C(=O)ON=C2C)cc1Cl,22*,2,-3,·,1,4
O=C(CN1C(=O)c2ccccc2S1(=O)=O)c1ccc(O)c(O)c1,8,17,1,-3,4,·
O=C1C2CC=C(Cl)CC2C(=O)N1CCc1c[nH]c2ccccc12 (stereo not drawn),4,6,0,-5,1,·
Fc1ccc2nc(Nc3nc4cc5c(cc4s3)OCO5)sc2c1,25*,0,-4,0,-1,8
O=S(=O)(NCc1ccco1)c1ccccc1Br,20*,9,2,·,-1,-1
COc1ccc2nc(C)cc(N/N=C/c3cccc(OC)c3O)c2c1,24*,11,-3,·,-2,18*
COc1ccc(C(=O)N/C(=C\c2ccccc2)C(=O)N2CCOCC2)cc1,-11,-2,-1,·,-1,·
CC1CCN(C(=O)/C(=C\c2ccco2)NC(=O)c2ccccc2)CC1,23*,3,-5,·,7,2
CCOc1ccc(NC(=O)NNC(=O)c2ccc3ccccc3c2O)cc1,21*,17,-7,·,1,2
CCN1/C(=C/C=C/C=C/c2sc3ccccc3[n+]2CC)Sc2ccccc21,·,-124,-107,-36,·,·
CNC(=O)CN(c1cc(C)ccc1OC)S(=O)(=O)c1ccc(C)cc1,2,0,-5,-6,-1,·
CC(C)CC(=O)NNC(=S)NCc1ccco1,-2,13,0,0,3,·
CCc1cccc(NC(=O)CN(C)C2=NS(=O)(=O)c3ccccc32)c1,3,·,4,·,-2,·
N/C(=N\OC(=O)c1cccs1)c1cccc([N+](=O)[O-])c1,-5,3,2,-8,4,·
CCN(CC(=O)Nc1ccc([N+](=O)[O-])cc1OC)c1ccccc1,4,2,3,-2,1,·
COc1cc(CNn2cn[nH]c2=S)cc(Cl)c1OCc1ccccc1,-3,3,-6,-2,12,·
CC(Sc1nnc(Nc2ccccc2)s1)C(=O)Nc1nc(-c2ccccc2)cs1 (stereo not drawn),22*,-1,-5,-7,-3,5
COc1ccccc1NC(=O)c1cc2c(CO)cnc(C)c2oc1=Nc1cc(OC)c(OC)c(OC)c1,18*,2,-2,·,-1,5
COC(=O)c1ccc(C2CC(=O)NC3=C2C(=O)CCC3)cc1 (stereo not drawn),-4,0,2,-3,-1,·
Cc1ccccc1C(=O)Nc1nncs1,1,-1,-2,-9,-1,·
COc1ccc2c(c1)C(C)=CC(C)(C)N2S(=O)(=O)c1ccc(Br)cc1,0,1,-1,-11,-2,·
O=C(NCC1COc2ccccc2O1)c1ccc(NC(=O)C(c2ccccc2)c2ccccc2)cc1 (stereo not drawn),0,5,-1,-13,-1,·
SMILES,SIAE primary,GSTO1 inh,PAD4 inh,RBBP9 inh,PRMT1 FP inh,SIAE inh conf
CN(C)CCN(C(=O)C1CCN(S(=O)(=O)c2cccs2)CC1)c1nc2c(F)cccc2s1,19*,10,0,·,-3,-1
Cc1[nH]c2ccccc2c1N=Nc1ccccc1C(=O)O,34*,23,-19,-4,9,10
COc1ccc2nc(SCC(=O)N(C)CC(=O)Nc3ccc(F)cc3)[nH]c2c1,18*,12,-1,·,-1,-3
Cc1cc(NC(=O)CSc2nc(Cc3ccccc3)c(C)[nH]2)no1,7,2,-9,·,0,·
N#Cc1ccccc1CSc1nc(O)cc(=O)[nH]1,17*,3,4,2,-1,-5
O=C(Nc1ccc(S(=O)(=O)Nc2nccs2)cc1)C1CCCCC1,20*,11,-1,2,-2,5
c1cc2c3c(cccc3c1)NC1(CCC3(CC1)Nc1cccc4cccc(c14)N3)N2,38*,28,-13,8,11,3
O=C(NCCO)c1cccc(Nc2nc(-c3ccccc3)c3cc(Cl)ccc3n2)c1,21*,-9,-1,-16,-1,-29
Cc1ccc([N+](=O)[O-])cc1NC(=O)C1CCN(S(C)(=O)=O)CC1,20*,2,-6,-5,-3,3
CN(c1ccc(NC(=O)Cc2cn(C)c3ccccc23)cc1)c1ccccn1,29*,·,·,·,10,29*
C(=N\Nc1nc(Nc2ccccc2)nc(N2CCOCC2)n1)/c1c[nH]c2ccccc12,19*,-12,4,0,-3,24*
Cc1cccc(CNc2ncnc3ccc(-c4ccccc4Cl)cc23)c1,-29,·,-1,·,0,·
Cc1cc(C(=O)NC(C)C2CCCO2)no1 (stereo not drawn),11,-12,-8,-2,-1,·
Nc1nc(SCc2ccccc2)n[nH]1,10,14,0,-9,-6,·
S=c1[nH]nc(-c2cc(-c3ccccc3)n[nH]2)n1/N=C/c1ccccc1,5,3,2,-1,3,·
Cn1c(SCC(=O)c2ccc3c(c2)OCO3)nnc1-c1ccccn1,25*,12,-4,-8,-1,1
O=C(CSc1nc2ccccc2o1)N1N=C(c2cccs2)CC1c1ccc(F)cc1 (stereo not drawn),20*,4,-1,-3,-4,-5
O=C(Cc1cn(Cc2ccccc2)c2ccccc12)Nc1ccc(Nc2cccnc2)c(Br)c1,18*,·,·,·,4,16
COc1ccc(C2=Nn3c(nnc3-c3ccccc3OC)SC2)cc1OCC1CC1,29*,·,-4,·,18,27*
CSc1ccc(NC(=O)C2(C)CCN2C(=O)C2(c3ccccc3)CC2)cc1 (stereo not drawn),2,·,·,·,0,·
C/C(CCc1oc2ccc(Br)cc2c1-c1ccc(C)o1)=N/O,7,2,-5,-11,3,·
Cc1cccc(C)c1-n1nnnc1C1c2ccccc2C(=O)N1CCc1ccc(O)cc1 (stereo not drawn),5,·,·,·,5,·
CNC(=O)c1c(NC(=O)CS(=O)(=O)c2ccccc2)sc(C)c1C,5,4,-5,·,3,·

# Assay outcomes from PubChem BioAssay.
